Measured values: PubChem BioAssay AID504383 (The Scripps Research Institute Molecular Screening Center, 2011)
The whole screen tested about 2,500 compounds, of which about 1,200 (48%) were called active.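 How the source made its calls: active means mean activation above the low control average plus 3 SD, as set in the primary screen (cut at about 12% in these data); inactive means the rest.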 So high a share suggests a set chosen from earlier hits. The list shows a part of the results.

Each molecule was assayed against Troponin I, cardiac muscle (Homo sapiens) + Troponin T, cardiac muscle (Homo sapiens) + Troponin C, slow skeletal and cardiac muscles (Homo sapiens) (UniProt P19429+P45379+P63316) (assay: cardiac RTF calcium sensitivity activators, confirmation, biochemical, IANBD-TnC fluorescence, triplicate (AID 504383;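 further: 0% = DMSO at 0.472 mM calcium and 100% = DMSO at 2.9 mM calcium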)). Conditions: IANBD-labeled cardiac RTF, Ca2+ sensitivity fluorescence; at 7.2 µM; hits give high values; scaled from EC20 to saturating calcium; tested at EC20 calcium, 0.472 mM.
Method in brief: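 Assay system: labelled regulated thin filaments / Timing: 15 min at 25 °C / Detection: fluorescence intensity of labelled filaments / Measure: fluorescence gain scaled between EC20 and EC100 calcium controls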

Compound	activation
CCc1ccc2c(COC(=O)CNS(=O)(=O)c3ccc(NC(C)=O)cc3)cc(=O)oc2c1	34.8% (active)
Nc1ccc2c3c(cccc13)CC2	6.56% (inactive)
O=C(c1ccccc1)N1CCCCC1	8.78% (inactive)
CC(=O)OCCn1c2nc(=O)[nH]c(=O)c-2nc2cc(C)c(C)cc21	1.76% (inactive)
O=C(Cc1c(F)cccc1Cl)Nc1nccs1	1.97% (inactive)
CCOC(=O)c1cnc2ccccc2c1Nc1ccc(C(=O)O)cc1	161% (active)
O=C(O)c1ccc(-n2c(/C=C/c3cccc([N+](=O)[O-])c3)nc3ccccc3c2=O)cc1	15.1% (active)
COc1cccc2c1C(=O)c1c(O)c3c(c(O)c1C2=O)CC(O)(C(C)=O)CC3OC1CC(N(C)C)C(O)C(C)O1 (stereo not given)	6.16% (inactive)
O=[n+]1c2c(n([O-])c3ccccc31)CCC2	29.4% (active)
CCSc1cc(N2CCCC2)nc(-c2ccc(Cl)cc2)n1	6.74% (inactive)
CC1(C)c2[nH]c3ccccc3c2C[C@H]2C(=O)N(Cc3ccc(F)cc3)C(=O)N21	6.36% (inactive)
CNC(=O)N(O)C1N(C)C(=O)N(CC(=O)OC)C1(C)C (stereo not given)	55.3% (active)
COc1cc2c(cc1OC)CN(Cc1cc(=O)oc3cc(C)c(C)cc13)CC2	-0.4% (inactive)
O=[N+]([O-])c1cc(-c2nc(-c3ccncc3)no2)ccc1Cl	7.62% (inactive)
O=C1NC(c2ccco2)Nc2sc3c(c21)CCN(Cc1ccccc1)C3 (stereo not given)	11.7% (active)
CN(C(=O)C1CCC1C(=O)O)c1nc(-c2ccc(Cl)s2)cs1 (stereo not given)	176% (active)
O=C1N(c2cccc(Cl)c2)C(c2ccccc2)N2CCCN12 (stereo not given)	6.5% (inactive)
CCOc1cc2c(cc1/C=C/c1noc(C)c1[N+](=O)[O-])OC(C)C2 (stereo not given)	330% (active)
COC(=O)N/N=C/c1cccnc1	2.85% (inactive)
Cc1cc(C=C2C(=O)CCCC2=O)c(C)n1-c1ccccc1	3.1% (inactive)
Nc1ccc2cc3[nH]c4cc(N)ccc4c3nc2c1	13.7% (active)
Oc1cccc(Nc2nc(O)c(/C=C3\C=Nc4ccccc43)s2)c1	127% (active)

Compound	activation
Cn1nccc1NC(=O)Nc1cccc(Cl)c1Cl	51.6% (active)
COc1ccc(NC(=O)c2cccc(-c3ccc(O)cc3)c2)cn1	2.76% (inactive)
COc1ccc(C2c3ccc(O)cc3Oc3ncn(Cc4ccco4)c(=N)c32)cc1 (stereo not given)	15.9% (active)
Cc1cc(C(=O)NNC(=S)Nc2ccccc2C)cs1	15.8% (active)
CN(C)c1ccc(/C=C(\C#N)C(=O)Nc2nc3c(s2)CCN(Cc2ccccc2)C3)cc1	6.43% (inactive)
CC(=O)c1ccc2c(c1)c(C#N)c1ccccc1[n+]2[O-]	174% (active)
COc1cc(OC)c(OC)cc1/C=C1\Oc2cc(OCC(=O)N3Cc4ccccc4C[C@H]3C(=O)O)ccc2C1=O	7.71% (inactive)
CN1CCC(N(CCc2ccccc2)C(=O)CCC(=O)O)CC1	146% (active)
Cn1c(C(=O)NCCCN2CCCCCC2)cc2c(=O)n(C)c3ccccc3c21	18.9% (active)
CN1/C(=C\C=C2\N=C(c3ccc(F)cc3)OC2=O)C(C)(C)c2ccccc21	13.9% (active)
O=C(NCc1ccco1)C1Cc2ccccc2CN1C(=O)c1ccco1 (stereo not given)	2880% (active)
COc1ccc2cc(C(=O)N/N=C/c3sc4ccccc4c3O)ccc2c1	277% (active)
Cc1ccc(/C=C2\CCC3=C2OC(N)=C(C#N)C3c2ccc(C)cc2)cc1 (stereo not given)	11% (inactive)
COCCNC(=O)C(c1ccc(C)o1)N(Cc1ccc(F)cc1)C(=O)Cn1nnc2ccccc21 (stereo not given)	4.47% (inactive)
CCOc1ccc(CNC(=O)c2ccc(Sc3ccc(Cl)cc3)c(NC(C)=O)c2)cc1	16.5% (active)
Oc1ccccc1C=NN=Cc1c(O)ccc2ccccc12	6.43% (inactive)
COc1ccc(/C=C/C(=O)NC(=S)Nc2ccc(C(=O)O)cc2)cc1	55.3% (active)
O=C1Nc2ccccc2/C1=C/c1cnc(-c2ccccc2)[nH]1	92.3% (active)
CN(C)C=NC(=O)c1cc(C(=O)c2ccccc2Cl)c[nH]1	11% (inactive)
COC(C(=O)Nc1c(F)cccc1F)c1ccccc1 (stereo not given)	13.6% (active)
NC(=O)C1CCN(c2ccc3c(c2)S(=O)(=O)c2ccccc2C3=O)CC1	5.74% (inactive)
Cn1nnnc1SCCOc1ccc(C#N)cc1	-1.4% (inactive)

Compound	activation
CCOCCCNc1ccc(-c2ccccc2)nn1	8.24% (inactive)
Cc1ccc(S(=O)(=O)c2cccc(S(=O)(=O)N3CCOCC3)c2)cc1S(=O)(=O)N1CCOCC1	20.6% (active)
CC(C)(C)c1ccc(-c2n[nH]c(=S)n2CC2CCCO2)cc1 (stereo not given)	101% (active)
COC(=O)c1ccc(CS(=O)(=O)c2ccc(F)cc2)o1	1.48% (inactive)
COc1cccc2cc(-c3nc(-c4cccs4)cs3)c(=O)oc12	3.53% (inactive)
O=C(c1ccc(=O)[nH]c1)N(Cc1ccco1)C1(C(=O)NC2CCCCC2)CCCCC1	8.99% (inactive)
CCOC(=O)/C(=C/C=C1\Sc2cc(C)c(C)cc2N1CC)C(C)=O	4.3% (inactive)
CCCn1c(=O)c(C(=O)NNC(=O)c2ccccc2[N+](=O)[O-])c(O)c2ccccc21	18.9% (active)
Cc1ccc(-c2nn(-c3ccccc3)cc2/C=C2\SC(=S)N(CCCCCC(=O)O)C2=O)o1	23.1% (active)
COc1ccc(COc2cc(-c3cccc(OC)c3)nc3ccc(NC(=O)c4ccc(C)cc4)cc23)cc1	1.71% (inactive)
COc1ccc(-n2c(O)c(/C=N/NS(=O)(=O)c3cccc([N+](=O)[O-])c3)c3ccccc3c2=O)cc1OC	9.84% (inactive)
Cc1cc(C=C2C(=O)c3ccccc3C2=O)c(C)n1-c1ccccc1	94.4% (active)
CC(C)C(=O)c1cc2c(cc1NC(=O)c1ccccc1)OCCO2	3.91% (inactive)
CCOc1ccc(CCNC(=O)c2ccc(CNS(=O)(=O)c3ccccc3)cc2)cc1OCC	4.87% (inactive)
O=C(Oc1cc2oc(=O)c3c(c2cc1Cl)CCCC3)c1cccs1	1.37% (inactive)
N#C/C(=C\c1ccc(N2CCOCC2)o1)C(=O)NCCc1ccccc1	43.7% (active)
COc1ccc(OC)c(NC(=O)CNC(=O)Cn2c(C)cc3ccccc3c2=O)c1	3680% (active)
CSc1ccc(C2C(C(=O)c3ccco3)=C(O)C(=O)N2c2nnc(SC)s2)cc1 (stereo not given)	29.2% (active)
Cn1cc(/C=C/c2cc[n+](C)cc2)c2cc(Cl)ccc21	3.84% (inactive)
N#C/C(=C\c1ccc(Sc2ccc(Cl)cc2)o1)c1nc2ccccc2[nH]1	7.23% (inactive)
Cc1cccc(C)c1OCC(C)N (stereo not given)	15.2% (active)
